Reference: ChEMBL document CHEMBL1921722, “In vitro and in vivo evaluation of select kahalalide F analogs with antitumor and antifungal activities” (Bioorg Med Chem, 2011)
Calls of active or inactive are those of the source.

Key:
HOP-62 [1] = experiment: Cytotoxicity against human HOP62 cells by sulforhodamine B assay; format: functional
In short: (§1)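 Run by the NCI Developmental Therapeutics Program on its 60-line human tumour cell panel using the standard procedure. Compounds went through a single-concentration prescreen first, and those active by NCI criteria went on to a five-concentration growth-inhibition test. GI50 is the concentration that cuts growth of treated cells to half that of untreated control cells.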

HOP-62 [2] = experiment: Cytotoxicity against human HOP62 cells assessed as cell growth at 8 nM by sulforhodamine B assay relative to control; format: functional; details: read-out: Activity
COLO 205 [3] = experiment: Antitumor activity against human COLO205 cells xenografted in mouse assessed as tumor cell killing at 4.7 mg/kg, ip qd for 4 days by MTT assay; format: functional, organism-based; set-up: dose 4.7 mg/kg
In short: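 Hollow-fiber assay in mice. Tumor lines were grown in RPMI-1640 with 10% FBS and 2 mM glutamine. Cells at 2 × 10^6 cells/ml were loaded into 1 mm PVDF fibers (500,000 Da cutoff), heat-sealed at 2 cm and held 24–48 h at 37 °C, 5% CO2 before implantation. Compound was given IP. Fibers were collected the day after the fourth treatment for MTT (OD 540 nm, group means). A ≥50% cut in percent net growth versus vehicle counted as positive.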

UACC-62 = experiment: Cytotoxicity against human UACC62 cells by sulforhodamine B assay; format: functional
In short: (§2)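 NCI Developmental Therapeutics Program 60-cell-line human tumor panel screen, run at NCI. A single-concentration pre-screen was followed by a five-concentration dose-response in 10-fold steps. GI50 is the concentration that reduces growth of treated cells to half that of untreated control cells. TGI is the concentration that completely halts growth.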

SF-539 [4] = experiment: Cytotoxicity against human SF539 cells assessed as cell growth at 8 nM by sulforhodamine B assay relative to control; format: functional; details: read-out: Activity
COLO 205 [5] = experiment: Cytotoxicity against human COLO205 cells by sulforhodamine B assay; format: functional
In short: (§3)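 Run at NCI in the DTP 60-cell-line human tumor panel by standard procedure. Compounds were first screened at a single concentration, then tested at five tenfold-spaced concentrations. GI50 is the concentration reducing treated-cell growth to half that of untreated controls; TGI is the concentration completely halting growth.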

SF-539 [6] = experiment: Cytotoxicity against human SF539 cells by sulforhodamine B assay; format: functional; in short: as §2
OVCAR-5 = experiment: Cytotoxicity against human OVCAR5 cells assessed as cell growth at 8 uM by sulforhodamine B assay relative to control; format: functional; details: read-out: Activity
ACHN = experiment: Cytotoxicity against human ACHN cells by sulforhodamine B assay; format: functional; in short: as §3
NCI-H23 = experiment: Cytotoxicity against human NCI-H23 cells assessed as cell growth at 800 nM by sulforhodamine B assay relative to control; format: functional; details: read-out: Activity
COLO 205 [7] = experiment: Cytotoxicity against human COLO205 cells assessed as cell growth at 800 nM by sulforhodamine B assay relative to control; format: functional; details: read-out: Activity; in short: as §3
U-251 = experiment: Cytotoxicity against human U251 cells assessed as cell growth at 80 nM by sulforhodamine B assay relative to control; format: functional; details: read-out: Activity
HOP-92 [8] = experiment: Cytotoxicity against human HOP92 cells by sulforhodamine B assay; format: functional; in short: as §1
Malme-3M = experiment: Cytotoxicity against human MALME-3M cells assessed as cell growth at 80 uM by sulforhodamine B assay relative to control; format: functional; details: read-out: Activity
NCI/ADR-RES = experiment: Cytotoxicity against human NCI/ADR-RES cells assessed as cell growth at 8 uM by sulforhodamine B assay relative to control; format: functional; details: read-out: Activity
SK-OV-3 [9] = experiment: Cytotoxicity against human SKOV3 cells assessed as cell growth at 8 nM by sulforhodamine B assay relative to control; format: functional; details: read-out: Activity
KM12 = experiment: Cytotoxicity against human KM12 cells assessed as cell growth at 80 uM by sulforhodamine B assay relative to control; format: functional; details: read-out: Activity
T47D = experiment: Cytotoxicity against human T47D cells assessed as cell growth at 8 uM by sulforhodamine B assay relative to control; format: functional; details: read-out: Activity
SNB-75 = experiment: Cytotoxicity against human SNB75 cells by sulforhodamine B assay; format: functional; in short: as §2
MDA-MB-435 = experiment: Cytotoxicity against human MDA-MB-435 cells assessed as cell growth at 80 uM by sulforhodamine B assay relative to control; format: functional; details: read-out: Activity
Hs-578T = experiment: Cytotoxicity against human Hs578T cells assessed as cell growth at 80 nM by sulforhodamine B assay relative to control; format: functional; details: read-out: Activity
HCC 2998 = experiment: Cytotoxicity against human HCC2998 cells assessed as cell growth at 800 nM by sulforhodamine B assay relative to control; format: functional; details: read-out: Activity
SK-OV-3 [10] = experiment: Cytotoxicity against human SKOV3 cells assessed as cell growth at 80 nM by sulforhodamine B assay relative to control; format: functional; details: read-out: Activity
SF-295 = experiment: Cytotoxicity against human SF295 cells assessed as cell growth at 80 nM by sulforhodamine B assay relative to control; format: functional; details: read-out: Activity
HOP-92 [11] = experiment: Cytotoxicity against human HOP92 cells assessed as cell growth at 8 nM by sulforhodamine B assay relative to control; format: functional; details: read-out: Activity
SK-MEL-2 = experiment: Cytotoxicity against human SK-MEL-2 cells assessed as cell growth at 8 uM by sulforhodamine B assay relative to control; format: functional; details: read-out: Activity
MDA-MB-231 = experiment: Cytotoxicity against human MDA-MB-231 cells assessed as cell growth at 80 nM by sulforhodamine B assay relative to control; format: functional; details: read-out: Activity
SK-OV-3 [12] = experiment: Cytotoxicity against human SKOV3 cells assessed as cell growth at 8 uM by sulforhodamine B assay relative to control; format: functional; details: read-out: Activity
OVCAR-4 = experiment: Cytotoxicity against human OVCAR4 cells by sulforhodamine B assay; format: functional; in short: as §2
MCF7 = experiment: Cytotoxicity against human MCF7 cells assessed as cell growth at 80 uM by sulforhodamine B assay relative to control; format: functional; details: read-out: Activity
RPMI-8226 = experiment: Cytotoxicity against human RPMI8226 cells assessed as cell growth at 8 nM by sulforhodamine B assay relative to control; format: functional; details: read-out: Activity
HCT-15 [13] = experiment: Cytotoxicity against human HCT15 cells assessed as cell growth at 8 nM by sulforhodamine B assay relative to control; format: functional; details: read-out: Activity
HCT-15 [14] = experiment: Cytotoxicity against human HCT15 cells by sulforhodamine B assay; format: functional; in short: as §1
RXF 393 = experiment: Cytotoxicity against human RXF393 cells assessed as cell growth at 80 nM by sulforhodamine B assay relative to control; format: functional; details: read-out: Activity
SK-MEL-28 = experiment: Cytotoxicity against human SK-MEL-28 cells assessed as cell growth at 80 uM by sulforhodamine B assay relative to control; format: functional; details: read-out: Activity

`C/C=C1\NC(=O)[C@H](Cc2ccccc2)NC(=O)[C@@H](C(C)C)NC(=O)[C@@H]([C@@H](C)CC)NC(=O)[C@H](NC(=O)[C@H](NC(=O)[C@H](CCCNCc2ccc(N3CCOCC3)cc2)NC(=O)[C@H]2CCCN2C(=O)[C@H](NC(=O)[C@@H](NC(=O)[C@@H](NC(=O)[C@H](NC(=O)CCCC(C)C)C(C)C)[C@@H](C)O)C(C)C)C(C)C)[C@@H](C)CC)[C@@H](C)OC(=O)[C@H](C(C)C)NC1=O` was tested, and the GI50 (HOP-62 [1]) was 1410 nM, the LC50 (HOP-62 [1]) was 5750 nM and the TGI (HOP-62 [1]; read-out: pTGI (converted)) was 2820 nM. The growth at 0.008 µM (HOP-62 [2]) was 104%, the Activity (COLO 205 [3]) was “inactive” and the GI50 (UACC-62) was 1350 nM. For the same molecule, the LC50 (UACC-62) was 4270 nM, the TGI (UACC-62; read-out: pTGI (converted)) was 2400 nM and the growth at 0.008 µM (SF-539 [4]) was 101%. The GI50 (COLO 205 [5]; read-out: GI50) was 152 nM, the GI50 (COLO 205 [5]; read-out: pGI50 (converted)) was 151 nM and the GI50 (SF-539 [6]) was 1290 nM. For the same molecule, the LC50 (SF-539 [6]) was 4570 nM, the TGI (SF-539 [6]; read-out: pTGI (converted)) was 2450 nM and the growth at 8 µM (OVCAR-5) was -74%. The LC50 (ACHN) was 4790 nM, the GI50 (ACHN; read-out: GI50) was 1270 nM and the TGI (ACHN; read-out: TGI) was 2470 nM. For the same molecule, the GI50 (ACHN; read-out: pGI50 (converted)) was 1260 nM, the TGI (ACHN; read-out: pTGI (converted)) was 2450 nM and the growth at 0.8 µM (NCI-H23) was 103%. It also gave a growth at 0.8 µM (COLO 205 [7]) of -52%, a growth at 0.08 µM (U-251) of 103% and a GI50 (HOP-92 [8]) of 1700 nM. The LC50 (HOP-92 [8]) was 47900 nM, the TGI (HOP-92 [8]; read-out: pTGI (converted)) was 7080 nM and the growth at 80 µM (Malme-3M) was -23%. For the same molecule, the growth at 8 µM (NCI/ADR-RES) was -43%, the growth at 0.008 µM (SK-OV-3 [9]) was 107% and the growth at 80 µM (KM12) was 9%. For the same molecule, the growth at 8 µM (T47D) was -63%, the GI50 (SNB-75; read-out: GI50) was 808 nM and the TGI (SNB-75; read-out: TGI) was 1900 nM. For the same molecule, the GI50 (SNB-75; read-out: pGI50 (converted)) was 813 nM, the TGI (SNB-75; read-out: pTGI (converted)) was 1910 nM and the growth at 80 µM (MDA-MB-435) was -9%. It also gave a growth at 0.08 µM (Hs-578T) of 101%, a growth at 0.8 µM (HCC 2998) of 6% and a growth at 0.08 µM (SK-OV-3 [10]) of 101%. For the same molecule, the growth at 0.08 µM (SF-295) was 99%, the growth at 0.008 µM (HOP-92 [11]) was 81% and the growth at 8 µM (SK-MEL-2) was -74%. For the same molecule, the growth at 0.08 µM (MDA-MB-231) was 97%, the growth at 8 µM (SK-OV-3 [12]) was -87% and the GI50 (OVCAR-4) was 1230 nM. For the same molecule, the TGI (OVCAR-4; read-out: pTGI (converted)) was 2820 nM, the growth at 80 µM (MCF7) was 6% and the growth at 0.008 µM (RPMI-8226) was 111%. The growth at 0.008 µM (HCT-15 [13]) was 98%, the GI50 (HCT-15 [14]; read-out: GI50) was 264 nM and the TGI (HCT-15 [14]; read-out: TGI) was 814 nM. The GI50 (HCT-15 [14]; read-out: pGI50 (converted)) was 263 nM, the TGI (HCT-15 [14]; read-out: pTGI (converted)) was 813 nM and the growth at 0.08 µM (RXF 393) was 99%. For the same molecule, the growth at 80 µM (SK-MEL-28) was -13%.
